# Source: PubChem BioAssay (several laboratories)
# A selection: hits, their analogues and other compounds. The true share with any hit is near 8.7%.
# Cav3 T inh – inhibitors of human Cav3.2 T-type calcium channel; Cav3.2-expressing cells, Fluo-4 calcium fluorescence FDSS; active compounds read low; O95180; actives 4% (n = 100,000); B-score at 10 µM;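 active = single-dose well whose peak fluorescence ratio is a statistical outlier from its plate by either plate-standardised score or position-corrected B-score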
# E coli WT exp – growth inhibitors of E. coli BW25113 wild type | growth inhibition, % at 100 µM | OD600 absorbance | actives 0.15% (n = 98,000);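 active = growth inhibition above about 50% at one test dose, limit read from the data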;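 note: growth measured after 20 h incubation at 37 °C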
# Pyk2 oligo antag – Pyk2 (human) oligomerization antagonism. Q293 cells, Pyk2 FERM NanoBiT luminescence; active compounds read low. z-score (the deposit names both 25 µM and 10 µM). actives 0.83% (n = 99,000);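 active = Z-score of -3 or lower, scaled per plate to the spread of control and sample wells; inactive = z-score above -3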;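 note: negative z-score means lost luminescence so less FERM oligomerization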
# Target sequence (Q14289 whole entry, looked up): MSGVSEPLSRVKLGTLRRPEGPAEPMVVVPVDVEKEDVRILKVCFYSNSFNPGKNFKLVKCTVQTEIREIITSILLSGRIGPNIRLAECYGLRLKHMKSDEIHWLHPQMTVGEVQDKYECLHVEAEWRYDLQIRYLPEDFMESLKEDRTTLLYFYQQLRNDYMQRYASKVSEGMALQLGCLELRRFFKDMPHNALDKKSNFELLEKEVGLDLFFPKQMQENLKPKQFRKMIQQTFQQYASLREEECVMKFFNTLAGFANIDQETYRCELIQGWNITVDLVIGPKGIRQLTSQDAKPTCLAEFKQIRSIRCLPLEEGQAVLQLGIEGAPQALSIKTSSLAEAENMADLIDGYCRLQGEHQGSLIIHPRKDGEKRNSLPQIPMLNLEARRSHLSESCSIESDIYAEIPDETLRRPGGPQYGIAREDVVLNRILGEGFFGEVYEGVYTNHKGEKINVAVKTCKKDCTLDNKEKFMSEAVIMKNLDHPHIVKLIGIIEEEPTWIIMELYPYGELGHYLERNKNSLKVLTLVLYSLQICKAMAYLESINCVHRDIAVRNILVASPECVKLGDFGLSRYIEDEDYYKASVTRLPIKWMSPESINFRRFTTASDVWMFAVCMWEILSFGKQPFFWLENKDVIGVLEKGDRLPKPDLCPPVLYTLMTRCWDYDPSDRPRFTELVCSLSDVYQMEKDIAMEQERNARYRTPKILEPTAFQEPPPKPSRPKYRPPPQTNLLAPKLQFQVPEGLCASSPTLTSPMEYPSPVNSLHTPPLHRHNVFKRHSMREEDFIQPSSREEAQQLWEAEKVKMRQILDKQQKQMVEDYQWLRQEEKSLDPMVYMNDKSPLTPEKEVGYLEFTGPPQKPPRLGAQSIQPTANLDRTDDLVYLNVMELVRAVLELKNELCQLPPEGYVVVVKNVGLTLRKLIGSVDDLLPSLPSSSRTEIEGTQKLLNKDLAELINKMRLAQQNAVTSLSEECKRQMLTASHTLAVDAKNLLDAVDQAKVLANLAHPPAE
# PostGolgi ctrl – growth of the yeast control strain, post-Golgi counter-screen | actives 5% (n = 98,000) | efflux-deficient yeast background strain, growth absorbance A615, 16 h | AID 738 | inhibition, % at 10 µM
# tolC growth inh – E. coli tolC mutant growth inhibition. AID 573. E. coli BW25113 tolC mutant growth, OD615. actives 2.2% (n = 65,000). growth inhibition, % at 10 µM (by protocol);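 active = growth inhibition at or above a cutoff equal to the mean over every tested compound plus 3 SD, cut at about 60% in these data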;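 note: growth measured after 20 h incubation at 37 °C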
#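 Assay system: tolC-deleted E. coli BW25113. Medium: kanamycin-containing LB broth (50 µg/mL). Dosing: 10 µM final, single dose. Timing: bacterial growth with compound for 20 h at 37 °C. Detection: A615 absorbance measurement. Read-out basis: growth inhibition in percent.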
# PostGolgi yeast – growth inhibition of a yeast mutant, post-Golgi transport screen; actives 0.9% (n = 98,000); post-Golgi transport phenotypic cell assay; AID 739; inhibition, % at 10 µM;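 note: yeast cells grown in 1536-well plates; yeast grown about 18 h at 30C before absorbance read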
# Hits are given with their value; 0 = inactive; - = no result shown. Cut-off read from the data, not from the text of the source, unless noted: active = inhibition above about 30%; inactive = the rest.
SMILES,Cav3 T inh,E coli WT exp,Pyk2 oligo antag,PostGolgi ctrl,tolC growth inh,PostGolgi yeast
COc1ccc(S(=O)(=O)N2CCCN(S(=O)(=O)c3ccc(OC)c(C)c3)CC2)cc1C,0,-,0,-,-,-
COc1ccc(-c2noc(CSc3nnc(Cc4ccccc4)n3-c3cccc(C)c3)n2)cc1OC,-5.46,0,0,0,0,0
O=C(Nc1ccccc1C(=O)OCc1nnc(-c2ccccc2)o1)c1ccco1,0,0,0,48.0,0,0
O=C(Cc1coc(-c2ccc(F)cc2)n1)Nc1ccccc1,0,0,0,0,0,0
Cc1cccc(-n2nnnc2SCc2csc(-c3ccccc3)n2)c1,-3.3,-,0,-,0,-
Cc1cc(Br)ccc1OCCCCNC(C)(C)C,0,0,0,0,-,0
CCCCN(CC)C(=O)Cn1c(=O)sc2ccccc21,0,0,0,0,-,0
O=S1(=O)CC(O)C(N2CCC(c3ccccc3)CC2)C1 (stereo not drawn),0,0,0,45,0,0
COc1c(N2CCN(C(=S)NCc3ccccc3)C(C)C2)c(F)cc2c(=O)c(C(=O)O)cn(C3CC3)c12 (stereo not drawn),2.8,88,0,0,-,0
CCC(=O)O[C@]1(C(=O)SCF)[C@H](C)C[C@H]2[C@@H]3C[C@H](F)C4=CC(=O)C=C[C@]4(C)[C@@]3(F)[C@@H](O)C[C@@]21C,0,-,-,-,-,-
Cc1ccc(-c2nnc(SCC(=O)Nc3nc4c(s3)CCCC4)n2C)cc1,0,0,0,0,0,0
O=C(CCSc1nc(-c2ccco2)cc(C(F)(F)F)n1)N1CCCc2ccccc21,-3.6,0,0,38,77,0
O=C(Cc1ccccc1)Nc1ccccc1C(=O)O,0,0,0,0,-,0
O=C(NC1CC1)C1C2C3C4CC5C3C5C4C12 (stereo not drawn),0,0,0,0,0,0
CCCC(c1nnnn1Cc1ccc(OC)cc1)N1CCN(c2ccccc2)CC1 (stereo not drawn),-,0,0,30.5,0,0
O=C1CC(c2ccccc2F)c2cc3c(cc2N1)CCC3 (stereo not drawn),-,0,0,0,-,0
CCn1ccnc1C(O)c1ccccc1OC (stereo not drawn),0,-,0,-,-,-
Cc1ccc(NC(=O)CN(c2cc(C)cc(C)c2)S(=O)(=O)c2c(C)noc2C)nc1,-4.5,0,-,0,0,0
O=C1c2ccccc2C(=O)N1CCCCN(C(=O)c1ccco1)c1ccc(Cl)cc1,-8.5,0,0,31,0,0
COc1ccccc1N1CCN(C(=O)c2ccccc2Oc2ccccc2)CC1,-4.7,0,0,0,0,0
O=S(=O)(c1ccccc1)n1ccc2cccnc21,0,0,0,0,-,0
O=C(Nc1nnc(-c2cccs2)o1)c1cccc(F)c1,0,-,-,-,100.0,-
O=C(O)c1ccc2nc(-c3ccccc3)c(-c3ccccc3)nc2c1,-,-,0,-,-,-
O=C(CSc1ccc(Cl)cc1)OCc1nnc(-c2ccccc2)o1,0,0,0,0,0,0
O=c1c2ccccc2nc(-c2ccc(Cl)cc2)n1C1CCS(=O)(=O)C1 (stereo not drawn),-4.2,-,0,-,-,-
SMILES,Cav3 T inh,E coli WT exp,Pyk2 oligo antag,PostGolgi ctrl,tolC growth inh,PostGolgi yeast
COc1ccc(N2CCN(C(=O)c3ccc(CNc4c(N5CCOCC5)c(=O)c4=O)cc3)CC2)cc1,-,-,-,-,0,-
O=C(CSc1nnc(SCC(=O)NCc2ccc3c(c2)OCO3)s1)NCc1ccc2c(c1)OCO2,0,0,0,0,-,0
O=C(Nc1ccc(Cl)cc1)Nc1ccc(N2CCOCC2)cc1,0,0,0,0,0,0
CC1=C(C)[N+](=O)C2CCCCC2N1[O-] (stereo not drawn),0,0,0,0,0,0
CSc1nnc2n(C)c3c(c(=O)n12)C1(CCCC1)Cc1ccccc1-3,0,0,0,38,0,0
COc1cc(/C=N/N2C(=O)c3ccccc3NC2(C)c2cccc([N+](=O)[O-])c2)cc(Br)c1O (stereo not drawn),0,0,0,0,-,0
COc1ccc(OC)c(S(=O)(=O)N(C)CC(=O)N2CCN(c3cccc(Cl)c3)CC2)c1,-6.8,0,0,0,0,0
CCOC(=O)C1=C(CSc2nc(CC)c(C)cc2C#N)OC(N)=C(C#N)C1c1ccc(OC)cc1 (stereo not drawn),-8.4,-,0,-,-,-
CC(C)(C)c1ccc(Cn2cnc(-c3ccc([N+](=O)[O-])cc3)c2)cc1,-,-,0,-,-,-
c1ccc(Oc2nc(Oc3ccccc3)nc(N3CCOCC3)n2)cc1,-,0,0,31,0,0
COc1nn(C(C)C(=O)N2N=C(C(F)F)CC2(O)C(F)F)cc1[N+](=O)[O-] (stereo not drawn),0,-,0,-,-,-
